Data set [1] has as its target T1, Vascular endothelial growth factor receptor 2 (Homo sapiens, UniProt P35968). Nature of the data set: Inhibition of VEGFR2 by HTRF method.
Target sequence in this assay (P35968 whole entry): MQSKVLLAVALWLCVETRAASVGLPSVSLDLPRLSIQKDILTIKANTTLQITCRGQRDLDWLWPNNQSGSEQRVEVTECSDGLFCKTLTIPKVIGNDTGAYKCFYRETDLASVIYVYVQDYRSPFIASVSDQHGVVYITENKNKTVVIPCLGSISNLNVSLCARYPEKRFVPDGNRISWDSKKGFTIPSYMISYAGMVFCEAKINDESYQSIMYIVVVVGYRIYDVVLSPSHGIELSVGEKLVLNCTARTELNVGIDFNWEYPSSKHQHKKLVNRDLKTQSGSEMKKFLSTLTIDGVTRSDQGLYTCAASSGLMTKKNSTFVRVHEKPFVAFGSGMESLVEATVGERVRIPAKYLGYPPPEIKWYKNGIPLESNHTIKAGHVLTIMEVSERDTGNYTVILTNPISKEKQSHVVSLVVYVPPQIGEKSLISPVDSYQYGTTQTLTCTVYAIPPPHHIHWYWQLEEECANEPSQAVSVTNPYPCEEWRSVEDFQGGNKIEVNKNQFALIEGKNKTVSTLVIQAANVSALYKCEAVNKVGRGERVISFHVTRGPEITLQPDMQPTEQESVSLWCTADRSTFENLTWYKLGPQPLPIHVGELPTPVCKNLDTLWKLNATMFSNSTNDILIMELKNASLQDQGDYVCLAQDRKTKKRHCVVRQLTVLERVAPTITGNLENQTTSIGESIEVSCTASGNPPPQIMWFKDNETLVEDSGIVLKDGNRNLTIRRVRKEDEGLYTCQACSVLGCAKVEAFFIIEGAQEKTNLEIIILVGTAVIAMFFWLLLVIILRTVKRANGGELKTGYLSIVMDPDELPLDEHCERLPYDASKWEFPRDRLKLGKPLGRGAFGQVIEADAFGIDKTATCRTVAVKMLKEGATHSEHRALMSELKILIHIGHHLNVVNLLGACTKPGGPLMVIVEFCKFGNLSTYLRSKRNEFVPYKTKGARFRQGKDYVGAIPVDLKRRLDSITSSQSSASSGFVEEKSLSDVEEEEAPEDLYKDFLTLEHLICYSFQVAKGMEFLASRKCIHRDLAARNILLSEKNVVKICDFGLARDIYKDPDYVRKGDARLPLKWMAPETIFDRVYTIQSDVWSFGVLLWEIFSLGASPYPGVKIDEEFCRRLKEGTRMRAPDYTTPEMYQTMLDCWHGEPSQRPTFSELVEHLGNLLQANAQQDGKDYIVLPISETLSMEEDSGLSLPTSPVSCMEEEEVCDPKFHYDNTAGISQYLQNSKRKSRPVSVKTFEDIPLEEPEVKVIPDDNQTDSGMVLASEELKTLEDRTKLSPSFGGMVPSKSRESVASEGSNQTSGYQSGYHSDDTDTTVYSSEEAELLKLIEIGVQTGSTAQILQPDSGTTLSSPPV
Data set [2] has as its target Vascular endothelial growth factor receptor 3 (Homo sapiens) (UniProt P35916). The data set is described as follows: Inhibition of VEGFR3 at 10 uM.
Data set [3] concerns the target Fibroblast growth factor receptor 1 (Homo sapiens) (UniProt P11362). Nature of the data set: Inhibition of FGFR1 at 10 uM.
The target in data set [4] is Sodium-dependent dopamine transporter (Homo sapiens) (UniProt Q01959). Nature of the data set: Inhibition of dopamine transporter at 10 uM.
Sodium-dependent dopamine transporter (Homo sapiens), sequence (Q01959 whole entry): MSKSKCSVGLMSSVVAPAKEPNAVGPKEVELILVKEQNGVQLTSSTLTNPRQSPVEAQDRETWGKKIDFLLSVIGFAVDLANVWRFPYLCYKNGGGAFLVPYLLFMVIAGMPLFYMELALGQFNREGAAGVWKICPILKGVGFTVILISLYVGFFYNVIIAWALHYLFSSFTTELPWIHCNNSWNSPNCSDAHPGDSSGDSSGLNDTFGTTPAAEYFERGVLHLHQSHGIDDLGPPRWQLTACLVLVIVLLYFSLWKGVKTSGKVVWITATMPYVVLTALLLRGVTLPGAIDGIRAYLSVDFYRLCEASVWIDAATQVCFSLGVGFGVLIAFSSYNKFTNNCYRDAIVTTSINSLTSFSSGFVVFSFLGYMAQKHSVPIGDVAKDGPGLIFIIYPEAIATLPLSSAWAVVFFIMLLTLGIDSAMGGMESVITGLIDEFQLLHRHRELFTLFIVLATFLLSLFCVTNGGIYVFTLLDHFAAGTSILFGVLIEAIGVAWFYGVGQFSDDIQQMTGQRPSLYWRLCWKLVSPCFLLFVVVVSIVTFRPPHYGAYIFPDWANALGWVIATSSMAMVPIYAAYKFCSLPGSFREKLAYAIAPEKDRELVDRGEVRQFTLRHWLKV
The nature of data set [5]: Inhibition of adenosine receptor at 10 uM.
Data set [6] deals with Histamine H2 receptor (Homo sapiens) (UniProt P25021). The data set is described as follows: Inhibition of histamine H2 receptor at 10 uM.
The target in data set [7] is Voltage-gated inwardly rectifying potassium channel KCNH2 (Homo sapiens, UniProt Q12809). The data set is described as follows: Inhibition of human ERG. As to conditions: read-out: ED50 (the source's name); call rule not given here.
Voltage-gated inwardly rectifying potassium channel KCNH2, sequence (Q12809 whole entry): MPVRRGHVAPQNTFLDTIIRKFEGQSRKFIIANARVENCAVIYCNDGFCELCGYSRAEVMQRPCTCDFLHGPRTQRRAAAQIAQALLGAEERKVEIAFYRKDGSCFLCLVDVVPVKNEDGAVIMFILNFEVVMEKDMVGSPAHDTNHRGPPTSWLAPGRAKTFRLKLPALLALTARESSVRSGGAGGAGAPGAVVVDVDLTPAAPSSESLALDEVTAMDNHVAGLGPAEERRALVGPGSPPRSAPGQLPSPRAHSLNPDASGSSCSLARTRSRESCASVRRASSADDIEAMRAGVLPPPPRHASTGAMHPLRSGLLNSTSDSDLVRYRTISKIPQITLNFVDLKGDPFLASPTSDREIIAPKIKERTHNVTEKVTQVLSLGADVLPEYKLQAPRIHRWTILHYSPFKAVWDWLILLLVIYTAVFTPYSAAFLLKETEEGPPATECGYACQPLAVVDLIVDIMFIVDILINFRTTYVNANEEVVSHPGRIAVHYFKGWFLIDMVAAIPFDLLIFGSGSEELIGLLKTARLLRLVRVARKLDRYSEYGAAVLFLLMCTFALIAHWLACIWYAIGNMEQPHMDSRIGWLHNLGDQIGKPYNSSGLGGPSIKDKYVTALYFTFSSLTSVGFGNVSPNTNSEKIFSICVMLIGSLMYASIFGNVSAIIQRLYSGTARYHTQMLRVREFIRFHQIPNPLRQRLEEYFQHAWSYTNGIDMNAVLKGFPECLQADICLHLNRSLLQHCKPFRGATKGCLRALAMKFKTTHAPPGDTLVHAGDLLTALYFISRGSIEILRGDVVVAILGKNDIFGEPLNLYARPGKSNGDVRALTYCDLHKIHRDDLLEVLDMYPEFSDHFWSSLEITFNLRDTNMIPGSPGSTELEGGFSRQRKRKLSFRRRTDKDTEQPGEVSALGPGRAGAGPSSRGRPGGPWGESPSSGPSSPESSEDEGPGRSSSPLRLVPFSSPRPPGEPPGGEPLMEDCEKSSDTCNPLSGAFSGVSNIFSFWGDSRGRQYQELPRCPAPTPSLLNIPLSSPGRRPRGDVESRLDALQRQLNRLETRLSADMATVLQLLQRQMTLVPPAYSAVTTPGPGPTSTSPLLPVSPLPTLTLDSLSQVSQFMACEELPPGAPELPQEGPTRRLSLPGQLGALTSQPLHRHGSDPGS
Data set [8] deals with Cytochrome P450 3A4 (Homo sapiens, UniProt P08684). The data set is described as follows: Inhibition of CYP3A4. The data set is classed as ADME.
Cytochrome P450 3A4, sequence (P08684 whole entry): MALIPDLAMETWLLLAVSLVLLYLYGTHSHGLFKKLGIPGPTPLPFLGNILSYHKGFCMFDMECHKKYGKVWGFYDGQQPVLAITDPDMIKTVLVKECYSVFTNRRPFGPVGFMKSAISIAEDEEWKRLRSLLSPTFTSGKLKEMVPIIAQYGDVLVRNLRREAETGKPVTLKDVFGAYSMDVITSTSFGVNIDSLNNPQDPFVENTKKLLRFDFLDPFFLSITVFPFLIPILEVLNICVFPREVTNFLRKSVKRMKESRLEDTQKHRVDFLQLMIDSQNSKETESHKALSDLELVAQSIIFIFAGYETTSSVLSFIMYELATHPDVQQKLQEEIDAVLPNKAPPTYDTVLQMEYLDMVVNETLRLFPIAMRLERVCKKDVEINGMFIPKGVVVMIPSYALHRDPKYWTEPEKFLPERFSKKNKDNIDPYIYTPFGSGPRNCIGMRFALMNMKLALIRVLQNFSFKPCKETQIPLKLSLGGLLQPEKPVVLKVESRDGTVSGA
Data set [9] in a line: Solubility in deionized water. The data set is classed as physicochemical.
Data set [10] concerns HUVEC. The data set is described as follows: Inhibition of VEGF-stimulated HUVEC cell proliferation treated before 2 hrs of VEGF challenge assessed after 3 days by [3H]thymidine incorporation assay. It counts as functional. Conditions: Homo sapiens, read-out: ED50 (the source's name). Summed up:
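HUVEC seeded at 1 × 10^4 cells/well in EGM and allowed to adhere ≥4 h. Cells then quiesced 72 h in medium lacking EGF, VEGF and FGF with 1% FBS. Compound added for 2 h (0.1% DMSO), then stimulation with VEGF-165 (5 ng/well) for 3 days.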

Data set [11] in a line: Drug level in po dosed CD1 mouse administered as 5% phosal solution after 1 hr. It counts as ADME, organism-based. Conditions: in vivo, read-out: Drug uptake. The essentials:
(§1)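 Preliminary exposure study in female CD-1 mice dosed by oral route; vehicles included 5% phosal solution. Plasma analysed for compound at 1-h and 4-h timepoints.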

Data set [12] can be described thus: Drug level in po dosed CD1 mouse administered as 5% phosal solution after 4 hrs. The data set is classed as ADME, organism-based. Conditions: in vivo, read-out: Drug uptake. Summed up: as §1
Data set [13] in a line: Cmax in CD1 mouse at 30 mg/kg administered as 5% phosal solution after 24 hrs. The data set is classed as ADME, organism-based. Also noted: dose 30 mg/kg. Conditions: in vivo. Summed up: (§2)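 Female CD-1 mice (n = 3) given 30 mg/kg orally in 5% phosal solution (dihydrochloride salt; target ca. 3 mg/mL, dosed at 10 mL/kg).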
Data set [14] is described as follows: AUC (0 to 24 hrs) in CD1 mouse at 30 mg/kg administered as 5% phosal solution. Also noted: time < 24 hr, dose 30 mg/kg. Conditions: plasma. It counts as ADME, organism-based. Summed up:
as §2

Data set [15] has as its target T1, Vascular endothelial growth factor receptor 2. As to conditions: HEK293.
Target sequence in this assay (P35968 whole entry, looked up): as the sequence (P35968 whole entry) above

Molecules are shown by their SMILES. ≈ marks a conversion by molar mass, not a printed value. Some results are limits rather than exact numbers.

Vascular endothelial growth factor receptor 3 (Homo sapiens), sequence (P35916 whole entry): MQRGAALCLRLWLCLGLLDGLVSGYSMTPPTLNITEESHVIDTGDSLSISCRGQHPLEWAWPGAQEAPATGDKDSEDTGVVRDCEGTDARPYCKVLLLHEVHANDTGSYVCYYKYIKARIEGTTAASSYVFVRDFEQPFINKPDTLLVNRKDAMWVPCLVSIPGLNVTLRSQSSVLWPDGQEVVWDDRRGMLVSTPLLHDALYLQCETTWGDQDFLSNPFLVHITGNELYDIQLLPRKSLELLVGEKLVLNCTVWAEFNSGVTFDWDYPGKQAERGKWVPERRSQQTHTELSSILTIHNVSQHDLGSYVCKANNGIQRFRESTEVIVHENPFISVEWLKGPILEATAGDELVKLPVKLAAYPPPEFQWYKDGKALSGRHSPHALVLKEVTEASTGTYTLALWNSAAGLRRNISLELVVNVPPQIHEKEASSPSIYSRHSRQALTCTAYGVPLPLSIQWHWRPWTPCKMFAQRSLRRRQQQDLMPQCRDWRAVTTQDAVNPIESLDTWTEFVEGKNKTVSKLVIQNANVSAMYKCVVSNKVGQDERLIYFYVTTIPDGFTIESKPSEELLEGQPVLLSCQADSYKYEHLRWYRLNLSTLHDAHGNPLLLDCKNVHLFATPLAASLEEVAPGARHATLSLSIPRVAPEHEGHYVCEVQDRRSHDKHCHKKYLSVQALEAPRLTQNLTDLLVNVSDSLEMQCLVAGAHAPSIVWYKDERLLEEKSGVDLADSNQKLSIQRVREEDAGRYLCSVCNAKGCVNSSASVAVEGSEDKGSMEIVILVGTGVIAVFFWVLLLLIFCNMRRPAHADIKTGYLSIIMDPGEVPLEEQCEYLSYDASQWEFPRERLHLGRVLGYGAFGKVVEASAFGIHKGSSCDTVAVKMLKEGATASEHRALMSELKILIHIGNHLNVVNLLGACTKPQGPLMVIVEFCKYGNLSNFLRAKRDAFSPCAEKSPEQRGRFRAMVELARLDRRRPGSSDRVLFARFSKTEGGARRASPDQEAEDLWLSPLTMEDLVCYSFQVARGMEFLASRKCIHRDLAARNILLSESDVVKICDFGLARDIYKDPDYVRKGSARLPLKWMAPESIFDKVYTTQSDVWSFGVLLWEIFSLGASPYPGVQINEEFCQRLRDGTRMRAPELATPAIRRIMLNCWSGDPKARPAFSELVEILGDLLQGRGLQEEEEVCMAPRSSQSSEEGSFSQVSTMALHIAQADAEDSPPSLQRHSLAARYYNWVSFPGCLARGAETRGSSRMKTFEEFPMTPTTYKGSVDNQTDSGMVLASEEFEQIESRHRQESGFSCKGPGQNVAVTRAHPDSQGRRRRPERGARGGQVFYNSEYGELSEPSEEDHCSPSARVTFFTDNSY

Compound `CNS(=O)(=O)c1ccc(Nc2nnc(-c3ccc(C(N)=O)cc3)c3ccccc23)cc1` returned an IC50 in data set [1] above 10000 nM.
For the compound `Clc1ccc(Nc2nnc(-c3cccc4cnccc34)c3ccccc23)cc1`, the inhibition in data set [2] came to 33%; in [3] it was 38%; in data set [4], 77%; in data set [5] it was 65%; in [6], 54%. Besides, the IC50 in data set [7] came to 3000 nM. Moreover, the Activity entry in [8] is given as “Not Active”. Besides, the concentration in solution in [9] (solubility) was 1000 µg/mL (≈ 2610 µM). The EC50 in [10] turned out to be 210 nM. Further, the concentration at 1 h in data set [11] was found to be 22.7 µM. In addition, the concentration at 4 h in [12] was found to be 18.8 µM. The same compound gave a Cmax in data set [13] of 25.9 µM. The compound also displayed an AUC(0-t) at 24 h in data set [14] of 891 µM·h. In data set [15], the ED50 stood at 10 nM.
As to `COc1cc2c(Oc3ccc4[nH]c(C)cc4c3F)ncnc2cc1OCCCN1CCCC1` [CEDIRANIB], in data set [10], the EC50 worked out at 12 nM.
The same measure, in the same setting: in the case of `CC(C)(C)c1ccc(Nc2nnc(-c3ccc(C(N)=O)cc3)c3ccccc23)cc1` it was 250 nM.
`COc1ccc(Nc2nnc(-c3ccc(C(N)=O)cc3)c3ccccc23)cc1` displayed an ED50 in data set [15] above 10000 nM.
`NC(=O)c1ccc(-c2nnc(Nc3ccc(Oc4ccccc4)cc3)c3ccccc23)cc1` showed an IC50 in data set [1] above 10000 nM.
As for `COc1cc2/c(=N/c3ccc(Br)cc3F)nc[nH]c2cc1OCC1CCN(C)CC1` [VANDETANIB], the EC50 in data set [10] stood at 280 nM.

The values are drawn from ChEMBL document CHEMBL1140880, “Arylphthalazines as potent, and orally bioavailable inhibitors of VEGFR-2” (Bioorg Med Chem, 2009).
